Series [1] has as its system Rattus norvegicus. As to the kind of experiment: Antidyslipidemic activity in ZDF rat assessed as LDL/IgHDL level at 30 mg/kg for 9 days by FPLC analysis (reference value: 17.8 mg/dL). The format is functional, Zucker.
For series [2], the system named is Rattus norvegicus. Nature of the series: Antidyslipidemic activity in ZDF rat assessed as LDL/IgHDL level at 3 mg/kg for 9 days by FPLC analysis (reference value: 17.8 mg/dL). The format is functional, Zucker.
Series [3] is described as follows: AUC (0 to 24 hrs) in cynomolgus monkey at 0.91 mg/kg, iv by LC-MS/MS analysis. The format is ADME, organism-based, Macaca fascicularis. Also on record: dose 0.91 mg/kg, time < 24 hr, route intravenous. Particulars: in vivo. The method in brief:
(§1)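 Sprague Dawley rats, Beagle dogs and Cynomolgus monkeys were dosed IV at 1 mg/kg (rat, dog) or 0.91 mpk (monkey) in 5% Solutol/5% EtOH in saline. Oral/nasogastric dosing was 3 mpk in 1.0% CMC/0.25% PS80/0.05% antifoam in purified water. Samples were processed to plasma and analysed by LC-MS/MS; values are mean ± SD, N=2-3.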

Series [4] can be described thus: AUC (0 to 24 hrs) in Sprague-Dawley rat at 3 mg/kg, po by LC-MS/MS analysis. The format is ADME, organism-based. Also on record: time < 24 hr, dose 3 mg/kg, route oral. Particulars: in vivo. The method in brief:
as §1

Series [5] can be described thus: Fraction unbound in rat plasma. The format is ADME, cell-free.
Series [6] is described as follows: Clearance in cynomolgus monkey at 0.91 mg/kg, iv by LC-MS/MS analysis. The format is ADME, organism-based, Macaca fascicularis. Particulars: in vivo. The method, boiled down: as §1
Series [7] relates to Mus musculus. As to the kind of experiment: Antidyslipidemic activity in western-diet fed mouse expressing LDL-receptor (-/-) assessed as decrease in total cholesterol level at 3 mg/kg qd for a week administered via gavage […]. The format is functional. The conditions noted are these: po. The method in brief: (§2)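 Male LDLR null mice, six per group, were gavaged once daily for one week with compound (in situ sodium salt) or vehicle (5% Solutol, 5% EtOH, 1% wt/v CMC) at 5 mL/kg. On day 7 they were bled by cardiac puncture under CO2 anaesthesia. Serum cholesterol and triglycerides were measured enzymatically on a clinical chemistry analyser (mean ± SD, n=6). ED50 was obtained by nonlinear regression.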

A further series concerns the target T1, Progesterone receptor (Homo sapiens, UniProt P06401).
T1 sequence (P06401 whole entry): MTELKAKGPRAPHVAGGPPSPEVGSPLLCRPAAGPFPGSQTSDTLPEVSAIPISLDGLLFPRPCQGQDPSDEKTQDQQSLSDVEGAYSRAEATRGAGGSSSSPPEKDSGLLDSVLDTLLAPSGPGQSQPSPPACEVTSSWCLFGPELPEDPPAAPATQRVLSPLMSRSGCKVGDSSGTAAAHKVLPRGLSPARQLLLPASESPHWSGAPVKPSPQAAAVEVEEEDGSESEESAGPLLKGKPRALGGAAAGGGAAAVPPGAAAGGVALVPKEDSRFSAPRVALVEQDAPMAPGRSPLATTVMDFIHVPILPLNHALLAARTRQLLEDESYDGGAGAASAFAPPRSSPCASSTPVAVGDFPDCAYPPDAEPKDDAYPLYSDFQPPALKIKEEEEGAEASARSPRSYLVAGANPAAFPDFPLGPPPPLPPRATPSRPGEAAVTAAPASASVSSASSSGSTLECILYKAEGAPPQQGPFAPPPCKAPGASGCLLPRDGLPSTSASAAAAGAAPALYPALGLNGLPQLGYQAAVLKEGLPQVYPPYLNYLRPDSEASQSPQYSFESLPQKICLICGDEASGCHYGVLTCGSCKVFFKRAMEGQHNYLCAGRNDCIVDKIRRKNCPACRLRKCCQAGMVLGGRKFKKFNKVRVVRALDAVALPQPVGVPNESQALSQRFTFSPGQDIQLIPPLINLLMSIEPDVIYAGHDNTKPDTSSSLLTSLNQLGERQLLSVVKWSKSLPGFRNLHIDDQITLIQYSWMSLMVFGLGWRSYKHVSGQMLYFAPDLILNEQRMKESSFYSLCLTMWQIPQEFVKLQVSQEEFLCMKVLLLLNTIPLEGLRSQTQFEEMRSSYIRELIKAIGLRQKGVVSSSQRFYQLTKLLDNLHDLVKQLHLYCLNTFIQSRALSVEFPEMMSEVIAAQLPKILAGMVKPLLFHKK
As to the kind of experiment: Agonist activity at progesterone receptor (unknown origin) expressed in HEK293 cells assessed as transcriptional activation. The format is cell-based.

Series [8] deals with Rattus norvegicus. Nature of the series: Antidyslipidemic activity in ZDF rat assessed as VLDL level at 3 mg/kg for 9 days by FPLC analysis (reference value: 35 mg/dL). The format is functional, Zucker.
The nature of series [9]: Cmax in rat at ED50 dose for lipid modulation. The format is ADME, organism-based. Particulars: in vivo.
Series [10] has as its system Mus musculus. As to the kind of experiment: Antidyslipidemic activity in western-diet fed mouse expressing LDL-receptor (-/-) assessed as decrease in very-low density lipoprotein level at 10 mg/kg qd for a week administered via gavage by FPLC analysis. The format is functional. The conditions noted are these: po. The method, boiled down: (§3)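 LDLR null male mice, six per group, were dosed by gavage once daily for one week (vehicle 5% Solutol, 5% EtOH, 1% wt/v CMC; 5 mL/kg). Serum was collected by cardiac puncture on day 7 under CO2 anaesthesia. Pooled serum from each treatment group was fractionated by FPLC to quantify VLDL and LDL.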

The subject of series [11] is Rattus norvegicus. Nature of the series: Antidyslipidemic activity in ZDF rat assessed as VLDL level at 10 mg/kg for 9 days by FPLC analysis (reference value: 35 mg/dL). The format is functional, Zucker.
Series [12] is described as follows: Tmax in Sprague-Dawley rat at 3 mg/kg, po by LC-MS/MS analysis. The format is ADME, organism-based. The conditions noted are these: in vivo. The method, boiled down:
(§4)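 Oral/nasogastric dosing at 3 mpk in 1.0% CMC/0.25% PS80/0.05% antifoam in purified water. Plasma samples collected and analyzed by LC-MS/MS; parameters reported as mean ± SD, N=2-3.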

The nature of series [13]: Terminal half life in Sprague-Dawley rat at 3 mg/kg, po by LC-MS/MS analysis. The format is ADME, organism-based. The conditions noted are these: in vivo, read-out: beta t1/2 (converted). The method, boiled down: as §4
The nature of series [14]: Initial plasma concentration in cynomolgus monkey at 0.91 mg/kg, iv by LC-MS/MS analysis. The format is ADME, organism-based, Macaca fascicularis. The method in brief: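 Intravenous dose given in 5% Solutol / 5% EtOH in saline (1 mg/kg rat and dog, 0.91 mpk monkey). Plasma samples collected and analyzed by LC-MS/MS; parameters reported as mean ± SD, N=2-3.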
Series [15] relates to Mus musculus. As to the kind of experiment: Antidyslipidemic activity in western-diet fed mouse expressing LDL-receptor (-/-) assessed as decrease in very-low density lipoprotein level at 1 mg/kg qd for a week administered via gavage by FPLC analysis. The format is functional. The conditions noted are these: po. The method, boiled down:
as §3

Series [16] in a line: Half life in human at 75 to 600 mg. The format is ADME, organism-based. Particulars: in vivo. The method in brief: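 Healthy subjects (two cohorts of 9) received single oral doses in a double-blind, placebo-controlled, 2-cohort, 3-period dose-escalation study at one site. Doses covered 5 to 600 mg. Half-life was taken as the mean over the 75–600 mg range.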
Series [17] relates to Mus musculus. As to the kind of experiment: Antidyslipidemic activity in western-diet fed mouse expressing LDL-receptor (-/-) assessed as decrease in triglyceride level at 10 mg/kg qd for a week administered via gavage […]. The format is functional. The conditions noted are these: po. The method, boiled down:
as §2

Series [18] deals with Rattus norvegicus. As to the kind of experiment: Antidyslipidemic activity in ZDF rat assessed as HDL level at 3 mg/kg for 9 days by FPLC analysis (reference value: 48.3 mg/dL). The format is functional, Zucker.
Series [19] relates to Mus musculus. As to the kind of experiment: Antidyslipidemic activity in western-diet fed mouse expressing LDL-receptor (-/-) assessed as decrease in very-low density lipoprotein level at 30 mg/kg qd for a week administered via gavage by FPLC analysis. The format is functional. Particulars: po. The method in brief: as §3
A short description of series [20]: AUC (0 to 24 hrs) in beagle dog at 1 mg/kg, iv by LC-MS/MS analysis. The format is ADME, organism-based, Canis lupus familiaris. Also on record: time < 24 hr, dose 1 mg/kg, route intravenous. Particulars: in vivo. The method in brief:
as §1

Where only a bound is given, the exact number is not on record here.

As for `Cn1cc(C(=O)O)c2ccc(N3CCC(OCc4c(-c5c(Cl)cccc5Cl)noc4C4CC4)CC3)cc21` [TERN-101], the Activity with Rattus norvegicus [1] turned out to be 18.6 mg/dL; in the series with Rattus norvegicus [2], 10.8 mg/dL; in the series on Rattus norvegicus [8], 21.9 mg/dL; with Rattus norvegicus [11], 18.2 mg/dL; in the series on Rattus norvegicus [18], 62.5 mg/dL. Besides, the AUC(0-t) (in general, exposure summed from dosing to a finite time, without extrapolation to infinity) at 24 h in series [3] came to 2300 ng·h/mL; in [4], 365 ng·h/mL; in series [20] it was 1780 ng·h/mL. Also, the fraction unbound (usually free concentration divided by total concentration) in series [5] was found to be 0.02. In addition, the clearance (commonly a measure of how efficiently the substance is removed, as volume per time) in series [6] stood at 6 mL/min/kg. Moreover, in the series with Mus musculus [7], the inhibition in vivo (usually the change of the read-out against control, counted positive when it falls) at 3 mg/kg worked out at 57%. In addition, at Progesterone receptor, the EC50 (commonly the concentration giving half of the maximal effect) was more than 10 µM. For the same molecule, in [9], the highest level (Cmax) was 4.62 ng/mL. Besides, the inhibition in vivo at 10 mg/kg in the series with Mus musculus [10] was 96%; in the series with Mus musculus [17], 76%. In [12], the Tmax (usually the time at which the peak concentration occurs) was determined as 1.08 h. Besides, the figures for the half-life in series [13] and in series [16] were 2 h and 16.9 h, respectively. Also, the C0 in series [14] came out at 4220 ng/mL. In the series with Mus musculus [15], the inhibition in vivo at 1 mg/kg came out at 59%. Also, the inhibition in vivo at 30 mg/kg with Mus musculus [19] worked out at 98%.

These data come from ChEMBL document CHEMBL3745677, “Discovery of 6-(4-{[5-Cyclopropyl-3-(2,6-dichlorophenyl)isoxazol-4-yl]methoxy}piperidin-1-yl)-1-methyl-1H-indole-3-carboxylic Acid: A Novel FXR Agonist for the Treatment of Dyslipidemia” (J Med Chem, 2015).
